This is an account of results in ChEMBL document CHEMBL1126945, “Synthesis and evaluation of 3-modified 1D-myo-inositols as inhibitors and substrates of phosphatidylinositol synthase and inhibitors of myo-inositol uptake by cells” (1993).

Assay [1] deals with T1, CDP-diacylglycerol--inositol 3-phosphatidyltransferase (Mus musculus) (UniProt Q8VDP6).
T1 sequence (whole entry): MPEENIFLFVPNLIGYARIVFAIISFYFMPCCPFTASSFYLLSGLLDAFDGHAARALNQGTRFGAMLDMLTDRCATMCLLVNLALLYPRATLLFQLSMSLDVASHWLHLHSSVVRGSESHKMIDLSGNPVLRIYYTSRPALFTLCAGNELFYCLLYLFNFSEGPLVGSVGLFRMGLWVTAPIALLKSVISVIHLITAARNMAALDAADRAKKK
As to the kind of experiment: Tested for inhibition of phosphatidylinositol synthase from mouse brain at 5 mM. The method, boiled down: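 Mouse brain microsomal PtdIns synthase; incorporation of 0.5 mM myo-[2-³H]inositol into CHCl₃-soluble lipid at 37 °C with Tris-HCl pH 8.3, 48 mM MgCl₂, 0.5 mM CDP-dipalmitin, 0.25% Triton X-100, 5 mM analogue, 0.05 mg microsomal protein. Stopped at 20 min with HCl/MeOH and CHCl₃; organic phase scintillation counted. Averages of two or more determinations.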

Assay [2] concerns the target T1, CDP-diacylglycerol--inositol 3-phosphatidyltransferase (Mus musculus). Put plainly: Tested as substrate of phosphatidylinositol synthase in mouse brain by measuring percent CMP formation compared with myo-inositol tested at 5 mM. It counts as functional, tissue-based. Put shortly: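 Mouse brain microsomes (12-day-old mice; 900g then 12000g pellet) as PtdIns synthase source. 37 °C, 50 mM Tris-HCl pH 8.3, 48 mM MgCl₂, 0.5 mM CDP-dipalmitin, 0.25% Triton X-100, 5 mM analogue or myo-inositol, 0.5 mg microsomal protein. Stopped in linear phase with CHCl₃-MeOH; aqueous CMP read at 280 nm. Expressed as % of myo-inositol; averages of two or more determinations.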

Assay [3] in a line: Michaelis-Menten constant was determined.
Assay [4] is filed under the species Rattus norvegicus. As to the kind of experiment: Tested for inhibition of myo-[3H]inositol uptake in F111 rat fibroblast cells at 5 mM. Type of assay: functional. Put shortly: (§1)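 F111 rat fibroblasts grown overnight on coverslips in inositol-free DMEM with 10% dialyzed calf serum and 10 μM myo-inositol, washed, then incubated 120 min at 37 °C, 5% CO₂ in Krebs-Ringer (HEPES pH 7.4) with 10 μM myo-[³H]inositol and 5 mM analogue. Washed, lysed in 1% SDS; radioactivity counted and normalised to BCA protein.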

The species entered for assay [5] is Rattus norvegicus. Put plainly: Tested for inhibition of myo-inositol uptake in F111 rat fibroblast cells at 5 mM. It counts as functional. The method, boiled down: as §1

In general, inhibition refers to the share of the control response that was lost under treatment. Higher therefore signals a response far below the control. In assay [1], `[N-]=[N+]=N[C@@H]1[C@H](O)[C@H](O)[C@@H](O)[C@@H](O)[C@@H]1O` had an inhibition of 17%. In addition, the Formation in assay [2] was found to be 1%.
Taken in the same sequence, the figures for `O[C@@H]1[C@@H](O)[C@@H](O)[C@@H](S)[C@@H](O)[C@@H]1O` were 40% and 1.5%.
Turning to `O=C1[C@@H](O)[C@H](O)[C@@H](O)[C@H](O)[C@@H]1O`, the inhibition in assay [1] came out at 47%. Further, the Formation in assay [2] is 7%.
Usually Km stands for the concentration of substrate that gives half-maximal velocity. Regarding `O[C@H]1[C@H](O)[C@@H](O)[C@H](O)[C@@H](O)[C@H]1O`, in assay [3], the Km came out at 1500 µM. Further, the Formation in assay [2] was determined as 100%.
On to `N[C@H]1[C@@H](O)[C@H](O)[C@H](O)[C@@H](O)[C@H]1O`, for which the inhibition in assay [1] was 19%. For the same compound, in the assay filed under Rattus norvegicus [4], 5000 µM produced 87% inhibition. Besides, the Formation in assay [2] is 9%.
The compound `O[C@@H]1[C@H](F)[C@@H](O)[C@@H](O)[C@H](O)[C@@H]1O` displayed an inhibition in assay [1] of 22%. Moreover, the Formation in assay [2] turned out to be 28%.
The corresponding values for `CO[C@@H]1[C@H](O)[C@@H](O)[C@@H](O)[C@H](O)[C@@H]1N=[N+]=[N-]` are 10% and 0%.
As for `O[C@H]1[C@@H](O)[C@H](O)C[C@H](O)[C@@H]1O`, 5000 µM produced 80% inhibition in the assay listed under Rattus norvegicus [5]. Also, in assay [1], the inhibition came to 9%. For the same compound, the Formation in assay [2] amounted to 6%.
The compound `CO[C@H]1C[C@@H](O)[C@H](O)[C@H](O)[C@H]1O` yielded an inhibition in assay [1] of 28%. This compound showed a Formation in assay [2] of 0%.
`O[C@@H]1[C@@H](O)[C@H](O)[C@@H](Cl)[C@@H](O)[C@H]1O` showed an inhibition in assay [1] of 30%. For the same compound, in assay [2], the Formation is 1%.
`O[C@@H]1[C@@H](O)[C@H](O)[C@@H](F)[C@@H](O)[C@H]1O`: the inhibition in assay [1] came out at 37%. The inhibition at 5000 µM in the assay filed under Rattus norvegicus [4] was found to be 97%. Also, the Formation in assay [2] came to 7%.
